# Compound activity (PubChem BioAssay)
# Most compounds without a hit are left out; they make up all but 3.1% or so of the library.
# ADAM17 inh: inhibitors of human ADAM17 | P78536 | recombinant ADAM17, EDANS/DABCYL FRET peptide cleavage | inhibition, % at 6.95 µM | 370,000 tested, 0.83% active | AID 720648;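 active = inhibition above the mean of compounds lying between control limits plus 3 SD, set per campaign, cut at about 8.5% in these data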;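 also: 0% = DMSO-only wells as the low control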
# ADAM10 inh: ADAM10 inhibition, QFRET primary screen; recombinant ADAM10, EDANS/DABCYL FRET peptide cleavage, 3 h; 370,000 tested, 0.62% active; inhibition, % at 7 µM; O14672;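 active = inhibition above a per-campaign cutoff equal to the mean of compounds falling between control-based bounds plus 3 SD, cut at about 20% in these data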;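 also: 0% = DMSO wells while the 100% control is not disclosed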
# Target sequence (O14672 214-748 limits assumed): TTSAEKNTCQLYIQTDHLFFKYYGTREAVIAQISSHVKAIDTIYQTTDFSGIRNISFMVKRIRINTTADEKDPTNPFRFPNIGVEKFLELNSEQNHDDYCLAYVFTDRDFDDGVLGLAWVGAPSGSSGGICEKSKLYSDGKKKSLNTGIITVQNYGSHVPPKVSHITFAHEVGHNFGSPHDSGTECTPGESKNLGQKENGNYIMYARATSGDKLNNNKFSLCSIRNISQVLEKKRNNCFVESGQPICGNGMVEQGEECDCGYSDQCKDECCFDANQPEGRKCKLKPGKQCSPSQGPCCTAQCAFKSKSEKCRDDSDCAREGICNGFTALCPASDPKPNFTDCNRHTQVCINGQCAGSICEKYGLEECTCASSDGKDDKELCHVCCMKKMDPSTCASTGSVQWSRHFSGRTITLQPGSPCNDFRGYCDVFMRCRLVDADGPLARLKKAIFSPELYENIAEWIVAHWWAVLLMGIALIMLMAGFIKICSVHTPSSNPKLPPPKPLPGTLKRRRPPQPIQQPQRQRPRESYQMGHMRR
# Hep lipid drop: hepatic lipid droplet formation modulation. AML12 mouse hepatocytes, oleate lipid droplets, BODIPY imaging. inhibition, % at 6.5 µM. 240,000 tested, 0.4% active. AID 1656;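 active = lipid droplet intensity inhibited by at least 50%, with more than 500 cells counted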
#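 Material – AML12 mouse liver cells · Also added – oleate loading, 100 µM · Compound dosing – 6.5 µM single-point dosing · Times – overnight treatment with compound plus oleate · Measured by – fluorescence imaging, 20x objective, two fields per well · Read-out – percent inhibition of filter-corrected integrated lipid droplet intensity per well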
# aDG glyco up: alpha-DG glycosylation activation; Pro5-aDG cells, alpha-DG glycosylation AlphaScreen (IIH6); 0% Pro5, 100% B10-LARGE cell signal; activation, % at 10 µM; 360,000 tested, 0.22% active; AID 624168;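 active = activation of at least 8% versus controls, or a plate z-score of at least 8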;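 also: Pro5 are CHO cells carrying HIG-tagged alpha-DG that lacks glycosylation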
# V-ATPase pH: alters yeast V-ATPase proton transport. S. cerevisiae, pHLuorin cytosolic pH fluorescence. response, % at 10 µM. 350,000 tested, 0.37% active. AID 504577; in the data active = response mostly above about 7.3%, no sharp cut-off; inactive = mostly below about 5.4%; also: actives read high
# MPTP block: blocks calcium-induced mitochondrial swelling; inhibition, % at 10 µM; AID 602449; 360,000 tested, 1.4% active; isolated mouse mitochondria, Ca2+ swelling absorbance, 30 min;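 active = inhibition of 50% or more, scaled per plate between neutral and stimulator controls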;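 also: 0% = DMSO wells given calcium and 100% = 1 mM EGTA wells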
# ADAM10 confirm: human ADAM10 inhibition, confirmation; shares compounds with ADAM10 inh; ADAM10 QFRET peptide cleavage, EDANS fluorescence; inhibition, % at 6.95 µM; 2,100 tested, 1% active; AID 743208;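 active = inhibition above about 20% chosen separately for each screening run, limit read from the data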;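 also: 0% = DMSO wells and 100% = marimastat wells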
# ADAM17 ctr: inhibits human ADAM17 in ADAM10 exosite counter-screen; inhibition, % at 6.95 µM; ADAM17 QFRET peptide cleavage, EDANS fluorescence; 2,100 tested, 0.5% active; shares compounds with ADAM10 inh;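 active = mean triplicate inhibition above the solvent-only control wells' mean plus 3 SD, cut at about 12% in these data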;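 also: 0% = DMSO wells and 100% = marimastat wells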
# Numbers without * were called inactive; . = no result shown.
SMILES,ADAM17 inh,ADAM10 inh,Hep lipid drop,aDG glyco up,V-ATPase pH,MPTP block,ADAM10 confirm,ADAM17 ctr
COc1ccc(/C=N/NC(=O)Cc2csc(Nc3cccc(C(F)(F)F)c3)n2)c(OC)c1,5.5,24.9*,.,0.0,-6.1,-11.2,8.7,2.7
C=C(C)COc1ccc(-c2[nH]ncc2-c2ccc(Br)cc2)c(O)c1,4.2,17.2,-9.9,-0.3,4.9,10.5,.,.
CC(=O)Nc1ccc(S(=O)(=O)NCCOc2ccc(Cl)cc2C)cc1,0.4,3.2,-18.4,2.7,-1.7,0.0,.,.
CCCCCN1CCCCC(NC(=O)c2ccccc2C)C1=O (stereo unspecified),-0.8,-4.5,.,.,.,.,.,.
OC(CN1CCN(c2ccccn2)CC1)Cn1c2ccc(Cl)cc2c2cc(Cl)ccc21 (stereo unspecified),7.8,21.7*,-2.6,2.2,4.2,4.9,10.4,4.0
COc1ccccc1CNC(=O)c1ccc(-c2ccccc2Cl)o1,12.4*,21.4*,15.1,0.7,2.7,-0.5,9.7,1.9
C[C@H]1[C@@H](c2ccccc2)OC(O)([C@H](Cc2ccccc2)NC(=O)OC(C)(C)C)CN1C (stereo partly specified),-0.9,3.4,.,.,.,.,.,.
COc1ccc(-c2[nH]c(-c3ccc(C)cc3)nc2SCC(=O)Nc2nccs2)cc1,0.5,20.0*,-0.1,0.1,-0.9,27.0,6.0,2.9
O=C(COC(=O)Cc1c(Cl)cccc1Cl)Nc1ccccc1-c1ccccc1,8.4,23.1*,-19.4,-0.3,0.0,1.0,3.2,1.5
OC(c1ccccc1)(c1nc(-c2ccc(F)c(Cl)c2)cs1)C(F)(F)F (stereo unspecified),7.7,22.2*,.,0.2,.,2.2,9.3,2.9
S=c1[nH]nc(CSc2nc3ccccc3s2)n1Cc1ccccc1,0.7,21.9*,1.9,0.5,-1.7,-0.3,-1.1,0.3
CCc1ccc([C@H]2[C@@H]3C(=O)C[C@@H]4C(=O)N(C5CCCCC5)C(=O)[C@@H]4[C@@H]3CN2S(=O)(=O)c2ccc(C)cc2)cc1,8.1,20.1*,.,-0.3,.,0.8,4.5,1.4
O=C(CSc1nnc(COc2ccccc2)n1-c1ccc(Cl)cc1)Nc1ccc(OCc2ccccc2)cc1,0.9,-2.7,.,.,.,.,.,.
C[C@@H]1CCN(C2CC2)S(=O)(=O)c2c(cccc2N2CCC[C@H]2C)O1,-5.9,-19.4,.,.,.,.,.,.
COc1ccc(NC(=O)CN(C)C(=O)c2cn(-c3ccccc3)nc2-c2ccc(OC)cc2)cc1,7.1,25.7*,.,-0.3,-2.3,-0.6,0.5,0.5
O=[N+]([O-])c1ccc(N/N=C/c2cccc(O)c2O)c(S(=O)(=O)N2CCOCC2)c1,7.7,30.4*,-4.9,-0.2,2.1,20.3,7.4,3.3
CC(O)(c1ccc(F)c(F)c1)c1nc(-c2ccc(F)c(Cl)c2)cs1 (stereo unspecified),8.2,22.1*,.,-0.1,.,2.3,7.8,2.9
CCOc1ccccc1N=C1SC(CC(=O)Nc2ccc(OC)cc2OC)C(=O)N1CCC1=CCCCC1 (stereo unspecified),0.9,-6.7,3.4,0.1,-2.8,1.6,.,.
Cc1ccc(-c2cc(C(=O)NN=C/C=C/c3ccco3)[nH]n2)cc1C,5.7,20.0*,.,.,.,.,8.3,3.8
CC(C)(C)C1CCc2onc(C(=O)NCc3ccc(F)cc3)c2C1 (stereo unspecified),4.0,21.1*,.,0.1,-3.0,-0.4,4.1,1.2
NS(=O)(=O)c1ccc(CCNc2nn3c(-c4cccc(OC(F)(F)F)c4)cnc3s2)cc1,6.3,21.3*,.,0.6,.,2.7,5.1,1.4
O=[N+]([O-])c1cnc2ccccc2c1Sc1ccccc1,-2.1,-5.9,.,.,.,.,.,.
